Here are results for 13 molecules from ChEMBL document CHEMBL1152138, “Clubbed [1,2,3] triazoles by fluorine benzimidazole: a novel approach to H37Rv inhibitors as a potential treatment for tuberculosis” (Bioorg Med Chem Lett, 2008).

One data set deals with Staphylococcus aureus. The experiment in a line: Antimicrobial activity against Staphylococcus aureus after 24 hrs by well diffusion method. The format is functional. The essentials: (§1)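 Well diffusion on nutrient agar. 10 mm wells cut with a sterile cork borer. Plates swab-inoculated from a 24 h bacterial subculture in nutrient broth. Compounds dissolved in chloroform and added to wells at 50 and 100 µM. Gentamycin used as standard. % inhibition derived from inhibition zone diameter.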
A general note: Agar diffusion results depend on both activity and mobility in agar.

For another data set, the system named is Pseudomonas aeruginosa. The data set can be described thus: Antimicrobial activity against Pseudomonas aeruginosa after 24 hrs by well diffusion method. The data set is classed as functional. The essentials: as §1
For another data set, the system named is Escherichia coli. The data set can be described thus: Antimicrobial activity against Escherichia coli after 24 hrs by well diffusion method. The data set is classed as functional. The essentials:
as §1

The next data set has as its system Salmonella typhi. The data set can be described thus: Antimicrobial activity against Salmonella typhosa after 24 hrs by well diffusion method. The format is functional, Salmonella enterica subsp. enterica serovar Typhi. The essentials:
as §1

The subject of data set [1] is Mycobacterium tuberculosis. The data set can be described thus: Antitubercular activity against Mycobacterium tuberculosis H37Rv ATCC 27294 by microplate alamar blue assay. The format is functional. The essentials:
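Compounds active in the primary screen were retested at lower concentrations against H37Rv by Microplate Alamar Blue Assay. MIC taken as the lowest concentration giving a 95% reduction in fluorescence relative to controls. Rifampin used as reference.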

Data set [2] in a line: Cytotoxicity against african green monkey Vero C1008 cells at 6.25 to 50 ug/mL by neutral-red uptake assay. The data set is classed as cell-based. The conditions noted are these: chlorocebus sabaeus. Summed up:
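Vero C-1008 cells exposed to compounds at 6.25–50 µg/mL. Cytotoxicity read out by neutral red uptake.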

Data set [3] has as its system Mycobacterium tuberculosis. The experiment in a line: Antitubercular activity against Mycobacterium tuberculosis H37Rv ATCC 27294 at 6.25 ug/mL by microplate alamar blue assay. The format is functional. The conditions noted are these: read-out: GI. The essentials: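 Primary screen against M. tuberculosis H37Rv (ATCC 27294) at a single concentration of 6.25 µg/mL. Broth microdilution Microplate Alamar Blue Assay in BACTEC 12B medium. Fluorescent compounds were instead run in the BACTEC 460 radiometric system. Percent growth inhibition reported; >95% counted as active. Rifampin used as reference.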
For orientation: Resazurin is reduced to fluorescent resorufin, in cell work by metabolically active cells.

In brackets after ≈: the same amount, converted by molar mass. Several values for one entry are separate records, joined by “and”; a condition that tells them apart may be missing. Identical values can stand only once.

With `Cc1ccccc1-n1cc(Cn2c(-c3cccc(F)c3)nc3ccccc32)nn1`, the “inhibition zone (IZ)” value in the data set on Staphylococcus aureus was 16 mm; in the data set on Pseudomonas aeruginosa, 19 mm; in the data set with Escherichia coli, 14 mm; in the data set on Salmonella typhi it was 17 mm. Besides, the minimal inhibitory concentration (MIC) in data set [1] is > 12.5 µg/mL. In addition, in data set [2], the Activity entry is “Non-toxic”.

Regarding `Fc1cccc(-c2nc3ccccc3n2Cc2cn(-c3ccc(F)cc3F)nn2)c1`, the “inhibition zone (IZ)” value in the data set with Staphylococcus aureus came out at 33 mm; in the data set with Pseudomonas aeruginosa, 34 mm; in the data set with Escherichia coli, 32 mm; with Salmonella typhi it was 31 mm. Besides, the minimal inhibitory concentration (MIC) in data set [1] is 0.32 µM and > 6.25 µg/mL. In addition, in data set [3], the inhibition of growth at 6.25 µg/mL was 96%. The Activity entry in data set [2] was “Non-toxic”.

As for `Fc1cccc(-c2nc3ccccc3n2Cc2cn(-c3ccc(F)c(F)c3F)nn2)c1`, the “inhibition zone (IZ)” value came out at 31 mm in the data set with Staphylococcus aureus, 33 mm in the data set on Pseudomonas aeruginosa, 29 mm in the data set with Escherichia coli and 30 mm in the data set with Salmonella typhi. For the same molecule, the MIC in data set [1] was > 6.25 µg/mL. Further, the Activity result in data set [2] is “Non-toxic”.

Regarding `Fc1cccc(-c2nc3ccccc3n2Cc2cn(-c3ccc(C(F)(F)F)cc3)nn2)c1`, the “inhibition zone (IZ)” value in the data set with Staphylococcus aureus is reported as 18 mm; in the data set on Pseudomonas aeruginosa it was 13 mm; with Escherichia coli, 21 mm; in the data set with Salmonella typhi, 18 mm. Besides, in data set [1], the MIC was > 6.25 µg/mL. Moreover, in data set [2], the Activity entry is “Non-toxic”.

With `COc1ccc(-n2cc(Cn3c(-c4cccc(F)c4)nc4ccccc43)nn2)cc1`, the “inhibition zone (IZ)” value amounted to 20 mm in the data set with Staphylococcus aureus, 26 mm in the data set on Pseudomonas aeruginosa, 18 mm in the data set with Escherichia coli and 21 mm in the data set on Salmonella typhi. In data set [1], the MIC was 6.25 µM and > 6.25 µg/mL. In data set [3], the inhibition of growth at 6.25 µg/mL is 96%. Further, the Activity entry in data set [2] is given as “Non-toxic”.

Consider `Cc1ccc(-n2cc(Cn3c(-c4cccc(F)c4)nc4ccccc43)nn2)c(F)c1`, for which the “inhibition zone (IZ)” value in the data set with Staphylococcus aureus worked out at 18 mm; in the data set with Pseudomonas aeruginosa, 13 mm; in the data set with Escherichia coli, 21 mm; with Salmonella typhi it was 18 mm. Moreover, the MIC in data set [1] is 3.13 µM and > 6.25 µg/mL. Besides, the inhibition of growth at 6.25 µg/mL in data set [3] worked out at 96%. Besides, the Activity entry in data set [2] is listed as “Non-toxic”.

Turning to `Cc1ccc(-n2cc(Cn3c(-c4cccc(F)c4)nc4ccccc43)nn2)cc1`, the “inhibition zone (IZ)” value with Staphylococcus aureus was 18 mm; with Pseudomonas aeruginosa, 20 mm; with Escherichia coli, 19 mm; in the data set on Salmonella typhi it was 17 mm. In data set [1], the MIC was > 12.5 µg/mL. Also, the Activity entry in data set [2] is “Non-toxic”.

Consider `CO[C@H]1/C=C/O[C@@]2(C)Oc3c(C)c(O)c4c(O)c(c(/C=N/N5CCN(C)CC5)c(O)c4c3C2=O)NC(=O)/C(C)=C\C=C\[C@H](C)[C@H](O)[C@@H](C)[C@@H](O)[C@@H](C)[C@H](OC(C)=O)[C@@H]1C` [RIFAMPIN], for which, in data set [1], the MIC is 0.015 µg/mL (≈ 0.0182 µM).

Take `Fc1ccc(-n2cc(Cn3c(-c4cccc(F)c4)nc4ccccc43)nn2)cc1`: the “inhibition zone (IZ)” value is recorded as 26 mm in the data set on Staphylococcus aureus, 19 mm in the data set on Pseudomonas aeruginosa, 20 mm with Escherichia coli and 19 mm in the data set with Salmonella typhi. Also, the MIC in data set [1] was 0.58 µM and > 6.25 µg/mL. The inhibition of growth at 6.25 µg/mL in data set [3] amounted to 96%. Also, the Activity result in data set [2] is listed as “Non-toxic”.

GENTAMICIN had an inhibition zone (IZ) in the data set with Salmonella typhi (Salmonella enterica subsp. enterica serovar Typhi) of 30 mm.

Take `Fc1cccc(-c2nc3ccccc3n2Cc2cn(-c3ccc(F)c(F)c3)nn2)c1`: the “inhibition zone (IZ)” value in the data set on Staphylococcus aureus amounted to 32 mm; in the data set on Pseudomonas aeruginosa it was 31 mm; in the data set with Escherichia coli, 30 mm; in the data set with Salmonella typhi it was 29 mm. Moreover, the MIC in data set [1] was 0.34 µM and > 6.25 µg/mL. In addition, the inhibition of growth at 6.25 µg/mL in data set [3] is 96%. In addition, the Activity entry in data set [2] was “Non-toxic”.

Turning to `Fc1cccc(-c2nc3ccccc3n2Cc2cn(-c3ccccc3)nn2)c1`, the “inhibition zone (IZ)” value in the data set with Staphylococcus aureus amounted to 26 mm; in the data set with Pseudomonas aeruginosa it was 28 mm; with Escherichia coli, 17 mm; in the data set with Salmonella typhi it was 18 mm. Further, the MIC in data set [1] is > 6.25 µg/mL. Moreover, in data set [2], the Activity entry is on record as “Non-toxic”.

Regarding `COc1ccccc1-n1cc(Cn2c(-c3cccc(F)c3)nc3ccccc32)nn1`, the “inhibition zone (IZ)” value came out at 21 mm in the data set with Staphylococcus aureus, 24 mm in the data set on Pseudomonas aeruginosa, 19 mm in the data set with Escherichia coli and 23 mm in the data set with Salmonella typhi. Further, the MIC in data set [1] is > 6.25 µg/mL. In data set [2], the Activity result was “Non-toxic”.

The term MIC denotes the smallest concentration in the dilution series that meets the test's criterion for growth inhibition.
